Biological target: Phosphatidylinositol 3-kinase regulatory subunit alpha/4,5-bisphosphate 3-kinase catalytic subunit alpha isoform (Homo sapiens, UniProt P27986+P42336)
Assay: Inhibition of human PI3K p110alpha/p85alpha expressed in baculovirus preincubated for 20 mins followed by addition of phosphorylate phosphatidylinositol-4,5-bisphosphate as substrate and ATP measured after 15 mins by AlphaScreen competition assay
Method in brief: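 Purified baculovirus-expressed human p110/p85α preincubated with compound 20 min at room temperature. Then 4 µM PI(4,5)P2 and 10 µM ATP (5 mM Hepes pH 7.5, 2.5 mM MgCl2) added for 15 min at 37 °C. PIP3 product detected by AlphaScreen competition using GST-GRP1, biotin-PIP3 and anti-GST acceptor/streptavidin donor beads, 1 h at room temperature.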

Chain of Phosphatidylinositol 3-kinase regulatory subunit alpha/4,5-bisphosphate 3-kinase catalytic subunit alpha isoform (P27986 whole entry, canonical isoform): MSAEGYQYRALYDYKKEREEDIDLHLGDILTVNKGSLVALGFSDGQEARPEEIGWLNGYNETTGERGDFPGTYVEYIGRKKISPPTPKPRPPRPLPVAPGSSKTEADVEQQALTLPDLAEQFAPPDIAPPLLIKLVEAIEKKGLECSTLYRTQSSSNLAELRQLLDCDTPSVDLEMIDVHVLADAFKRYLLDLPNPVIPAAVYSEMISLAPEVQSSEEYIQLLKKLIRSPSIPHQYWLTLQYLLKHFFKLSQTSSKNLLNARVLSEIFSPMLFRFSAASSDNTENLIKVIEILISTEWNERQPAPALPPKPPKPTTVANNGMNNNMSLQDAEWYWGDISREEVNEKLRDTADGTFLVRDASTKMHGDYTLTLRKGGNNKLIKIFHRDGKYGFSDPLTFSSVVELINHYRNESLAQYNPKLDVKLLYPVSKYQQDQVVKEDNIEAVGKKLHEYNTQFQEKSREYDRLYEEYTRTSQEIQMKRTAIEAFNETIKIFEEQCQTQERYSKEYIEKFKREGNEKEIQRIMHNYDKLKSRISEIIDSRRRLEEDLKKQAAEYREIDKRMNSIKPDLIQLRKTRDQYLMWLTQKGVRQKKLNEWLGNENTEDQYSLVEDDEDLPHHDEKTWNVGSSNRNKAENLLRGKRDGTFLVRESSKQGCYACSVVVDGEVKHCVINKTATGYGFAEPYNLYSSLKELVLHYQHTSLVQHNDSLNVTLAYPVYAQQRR
Chain of Phosphatidylinositol 3-kinase regulatory subunit alpha/4,5-bisphosphate 3-kinase catalytic subunit alpha isoform (P42336 whole entry, canonical isoform): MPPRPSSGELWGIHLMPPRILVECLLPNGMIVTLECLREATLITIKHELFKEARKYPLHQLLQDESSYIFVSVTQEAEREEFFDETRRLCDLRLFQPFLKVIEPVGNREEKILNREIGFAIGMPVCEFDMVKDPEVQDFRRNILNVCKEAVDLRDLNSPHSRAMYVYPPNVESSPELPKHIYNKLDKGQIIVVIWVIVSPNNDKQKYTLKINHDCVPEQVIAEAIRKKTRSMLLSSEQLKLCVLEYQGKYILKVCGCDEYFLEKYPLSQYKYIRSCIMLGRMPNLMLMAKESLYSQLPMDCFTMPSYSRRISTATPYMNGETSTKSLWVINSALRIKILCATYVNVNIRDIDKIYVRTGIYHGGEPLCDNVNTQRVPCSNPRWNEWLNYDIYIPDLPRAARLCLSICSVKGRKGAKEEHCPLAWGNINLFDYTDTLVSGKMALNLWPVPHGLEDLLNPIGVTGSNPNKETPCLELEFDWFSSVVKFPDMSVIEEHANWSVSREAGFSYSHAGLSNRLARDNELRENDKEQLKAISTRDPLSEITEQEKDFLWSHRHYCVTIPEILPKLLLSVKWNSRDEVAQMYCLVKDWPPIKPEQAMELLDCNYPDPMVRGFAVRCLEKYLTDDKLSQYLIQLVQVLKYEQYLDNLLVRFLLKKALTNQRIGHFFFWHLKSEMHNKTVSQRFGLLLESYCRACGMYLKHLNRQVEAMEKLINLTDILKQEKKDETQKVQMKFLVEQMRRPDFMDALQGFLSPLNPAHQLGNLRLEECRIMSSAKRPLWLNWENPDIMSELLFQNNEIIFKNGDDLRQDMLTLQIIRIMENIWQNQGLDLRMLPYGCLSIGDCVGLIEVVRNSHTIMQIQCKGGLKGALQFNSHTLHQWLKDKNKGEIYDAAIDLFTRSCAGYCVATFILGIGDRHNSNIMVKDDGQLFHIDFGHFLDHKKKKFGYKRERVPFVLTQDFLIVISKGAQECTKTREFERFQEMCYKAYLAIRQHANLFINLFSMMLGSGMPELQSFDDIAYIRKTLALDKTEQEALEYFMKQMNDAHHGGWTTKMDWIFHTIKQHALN

Row | IC50 [nM] | SMILES
1 | 22 | CCN1CCN(c2cc(F)c(NC(=O)N3CCc4c(-c5cnc(N)nc5)nc(N5CCOCC5)nc43)c(F)c2)CC1
2 | 10 | CCN1CCN(c2ccc(NC(=O)N3CCc4c(-c5cnc(N)nc5)nc(N5CCOCC5)nc43)c(C)c2)CC1

Source: BindingDB's records for doi:10.1016/j.bmc.2016.04.060 (Chugai Pharmaceutical, 2016)
